This is an account of results in ChEMBL document CHEMBL1137530, “The discovery of substituted 4-(3-hydroxyanilino)-quinolines as potent RET kinase inhibitors” (Bioorg Med Chem Lett, 2007).

In experiment [1] the target is T1, Proto-oncogene tyrosine-protein kinase receptor Ret (Homo sapiens, UniProt P07949). In words: Inhibition of RET kinase in Sf9 cells. It counts as cell-based.
In experiment [2] the target is T1, Proto-oncogene tyrosine-protein kinase receptor Ret. In words: Inhibition of RET kinase expressed in Sf9 cells at 5000 nm. The method, boiled down: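 RET kinase domain (intracellular aa 713–1072, short isoform), expressed in Sf9 insect cells and Ni-purified. 100 ng enzyme was screened at a single 5000 nM concentration, in triplicate. Reaction: MOPS pH 7.4, MgCl2, ATP (100 µM stock) plus [γ-33P]ATP 1 µCi, and poly(Glu-Tyr) substrate, 30 min at room temperature. Stopped with 0.5% H3PO4, filtered on phosphocellulose, read as scintillation cpm (mean of three).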

Experiment [3] addresses Proto-oncogene tyrosine-protein kinase Src (Homo sapiens) (UniProt P12931). Kind of experiment: Inhibitory of c-SRC.
Experiment [4] deals with Tyrosine-protein kinase Lyn (Homo sapiens) (UniProt P07948). In words: Inhibitory of lyn.
Tyrosine-protein kinase Lyn (Homo sapiens), sequence (P07948 2-512 limits assumed): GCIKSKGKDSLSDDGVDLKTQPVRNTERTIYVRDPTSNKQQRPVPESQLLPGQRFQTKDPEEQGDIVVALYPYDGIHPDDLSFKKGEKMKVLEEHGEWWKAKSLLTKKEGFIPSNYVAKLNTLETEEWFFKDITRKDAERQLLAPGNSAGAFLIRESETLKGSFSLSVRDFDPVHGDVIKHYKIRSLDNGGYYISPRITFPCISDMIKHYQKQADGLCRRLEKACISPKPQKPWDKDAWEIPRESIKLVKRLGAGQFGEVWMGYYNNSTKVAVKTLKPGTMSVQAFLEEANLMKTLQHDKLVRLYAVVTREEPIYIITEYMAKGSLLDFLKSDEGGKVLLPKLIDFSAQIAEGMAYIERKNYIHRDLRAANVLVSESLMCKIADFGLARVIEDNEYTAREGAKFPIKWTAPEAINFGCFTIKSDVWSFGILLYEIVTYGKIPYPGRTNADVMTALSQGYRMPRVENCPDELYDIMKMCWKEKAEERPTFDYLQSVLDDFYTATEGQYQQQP
In experiment [5] the target is Vascular endothelial growth factor receptor 2 (Homo sapiens) (UniProt P35968). Kind of experiment: Inhibitory of VEGFR2.
Vascular endothelial growth factor receptor 2 (Homo sapiens), sequence (P35968 whole entry): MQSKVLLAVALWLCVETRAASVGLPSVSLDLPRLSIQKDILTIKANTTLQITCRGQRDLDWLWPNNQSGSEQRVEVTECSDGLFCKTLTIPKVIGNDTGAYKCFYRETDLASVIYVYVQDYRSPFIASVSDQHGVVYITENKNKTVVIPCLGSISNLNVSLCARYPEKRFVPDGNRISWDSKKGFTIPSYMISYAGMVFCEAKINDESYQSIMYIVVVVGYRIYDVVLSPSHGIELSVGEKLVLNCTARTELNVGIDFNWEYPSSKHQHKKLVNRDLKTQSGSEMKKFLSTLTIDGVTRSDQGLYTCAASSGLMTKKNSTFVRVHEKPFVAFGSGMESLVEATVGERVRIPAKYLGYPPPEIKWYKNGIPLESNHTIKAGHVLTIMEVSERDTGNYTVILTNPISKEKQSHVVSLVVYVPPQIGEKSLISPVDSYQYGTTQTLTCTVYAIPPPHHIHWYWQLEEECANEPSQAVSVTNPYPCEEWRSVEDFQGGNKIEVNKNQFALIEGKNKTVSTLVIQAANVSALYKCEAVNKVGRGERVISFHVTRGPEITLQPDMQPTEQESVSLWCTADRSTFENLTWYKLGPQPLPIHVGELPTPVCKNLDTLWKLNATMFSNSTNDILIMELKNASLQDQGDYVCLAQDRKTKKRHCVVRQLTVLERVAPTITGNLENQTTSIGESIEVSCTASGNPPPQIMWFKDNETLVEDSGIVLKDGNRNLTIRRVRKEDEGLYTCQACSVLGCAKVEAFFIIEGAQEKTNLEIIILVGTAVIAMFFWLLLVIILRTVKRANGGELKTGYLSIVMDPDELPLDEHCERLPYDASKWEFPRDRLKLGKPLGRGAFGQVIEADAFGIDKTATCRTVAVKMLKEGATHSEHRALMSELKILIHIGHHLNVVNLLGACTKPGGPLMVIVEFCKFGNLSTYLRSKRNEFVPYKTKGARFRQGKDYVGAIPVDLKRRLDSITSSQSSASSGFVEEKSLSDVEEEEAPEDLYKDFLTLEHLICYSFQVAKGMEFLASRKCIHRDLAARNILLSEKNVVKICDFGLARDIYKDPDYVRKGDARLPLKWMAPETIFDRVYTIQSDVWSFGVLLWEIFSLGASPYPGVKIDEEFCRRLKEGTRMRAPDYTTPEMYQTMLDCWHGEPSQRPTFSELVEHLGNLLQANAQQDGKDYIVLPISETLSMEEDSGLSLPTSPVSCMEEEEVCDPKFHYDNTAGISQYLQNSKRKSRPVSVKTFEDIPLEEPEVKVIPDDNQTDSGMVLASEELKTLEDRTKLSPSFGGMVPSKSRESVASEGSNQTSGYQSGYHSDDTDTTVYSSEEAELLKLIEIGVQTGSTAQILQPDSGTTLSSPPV
For experiment [6], the target named is Angiopoietin-1 receptor (Homo sapiens) (UniProt Q02763). Kind of experiment: Inhibitory of TIE2.
Angiopoietin-1 receptor (Homo sapiens), sequence (Q02763 whole entry): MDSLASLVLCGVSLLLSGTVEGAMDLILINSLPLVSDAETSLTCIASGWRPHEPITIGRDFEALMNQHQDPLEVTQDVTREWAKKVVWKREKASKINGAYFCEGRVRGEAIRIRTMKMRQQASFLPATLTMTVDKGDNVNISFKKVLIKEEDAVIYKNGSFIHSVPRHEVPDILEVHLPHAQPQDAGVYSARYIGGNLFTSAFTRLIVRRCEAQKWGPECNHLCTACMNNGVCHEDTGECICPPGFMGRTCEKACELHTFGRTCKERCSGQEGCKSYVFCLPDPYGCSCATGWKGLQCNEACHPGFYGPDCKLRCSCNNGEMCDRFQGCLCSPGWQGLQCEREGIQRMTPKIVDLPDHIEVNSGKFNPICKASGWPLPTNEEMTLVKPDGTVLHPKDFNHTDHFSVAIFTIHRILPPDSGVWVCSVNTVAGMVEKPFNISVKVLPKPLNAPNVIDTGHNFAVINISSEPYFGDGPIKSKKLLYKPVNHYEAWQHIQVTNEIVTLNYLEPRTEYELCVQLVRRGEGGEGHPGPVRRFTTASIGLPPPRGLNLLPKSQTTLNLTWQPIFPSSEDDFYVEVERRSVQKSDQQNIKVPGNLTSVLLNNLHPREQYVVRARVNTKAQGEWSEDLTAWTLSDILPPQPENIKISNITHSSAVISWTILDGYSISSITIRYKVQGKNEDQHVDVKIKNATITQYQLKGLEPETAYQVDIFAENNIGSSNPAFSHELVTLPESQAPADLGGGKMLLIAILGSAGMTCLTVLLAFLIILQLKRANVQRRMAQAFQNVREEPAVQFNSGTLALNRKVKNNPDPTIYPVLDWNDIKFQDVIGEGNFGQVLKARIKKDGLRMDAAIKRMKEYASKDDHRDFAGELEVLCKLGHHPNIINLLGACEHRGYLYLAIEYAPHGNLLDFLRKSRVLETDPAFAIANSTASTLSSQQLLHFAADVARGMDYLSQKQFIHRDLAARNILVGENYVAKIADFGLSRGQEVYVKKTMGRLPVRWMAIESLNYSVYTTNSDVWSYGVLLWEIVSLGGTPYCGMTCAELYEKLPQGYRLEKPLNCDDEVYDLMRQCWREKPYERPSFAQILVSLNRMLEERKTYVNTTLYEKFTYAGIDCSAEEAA
For a further experiment, the system named is SK-N-MC. In words: Inhibition of chimeric human EGFR/RET kinase expressed in SK-N-MC cells after 1 hr by Western blotting. The format is cell-based.

Molecules are shown by their SMILES. Calls of active or inactive are those of the source. The calls are words filed in the database; no cut-off is given here. Where only a bound is given, the exact number is not on record here.

T1 sequence (P07949 whole entry, the tested form may be a part, canonical isoform): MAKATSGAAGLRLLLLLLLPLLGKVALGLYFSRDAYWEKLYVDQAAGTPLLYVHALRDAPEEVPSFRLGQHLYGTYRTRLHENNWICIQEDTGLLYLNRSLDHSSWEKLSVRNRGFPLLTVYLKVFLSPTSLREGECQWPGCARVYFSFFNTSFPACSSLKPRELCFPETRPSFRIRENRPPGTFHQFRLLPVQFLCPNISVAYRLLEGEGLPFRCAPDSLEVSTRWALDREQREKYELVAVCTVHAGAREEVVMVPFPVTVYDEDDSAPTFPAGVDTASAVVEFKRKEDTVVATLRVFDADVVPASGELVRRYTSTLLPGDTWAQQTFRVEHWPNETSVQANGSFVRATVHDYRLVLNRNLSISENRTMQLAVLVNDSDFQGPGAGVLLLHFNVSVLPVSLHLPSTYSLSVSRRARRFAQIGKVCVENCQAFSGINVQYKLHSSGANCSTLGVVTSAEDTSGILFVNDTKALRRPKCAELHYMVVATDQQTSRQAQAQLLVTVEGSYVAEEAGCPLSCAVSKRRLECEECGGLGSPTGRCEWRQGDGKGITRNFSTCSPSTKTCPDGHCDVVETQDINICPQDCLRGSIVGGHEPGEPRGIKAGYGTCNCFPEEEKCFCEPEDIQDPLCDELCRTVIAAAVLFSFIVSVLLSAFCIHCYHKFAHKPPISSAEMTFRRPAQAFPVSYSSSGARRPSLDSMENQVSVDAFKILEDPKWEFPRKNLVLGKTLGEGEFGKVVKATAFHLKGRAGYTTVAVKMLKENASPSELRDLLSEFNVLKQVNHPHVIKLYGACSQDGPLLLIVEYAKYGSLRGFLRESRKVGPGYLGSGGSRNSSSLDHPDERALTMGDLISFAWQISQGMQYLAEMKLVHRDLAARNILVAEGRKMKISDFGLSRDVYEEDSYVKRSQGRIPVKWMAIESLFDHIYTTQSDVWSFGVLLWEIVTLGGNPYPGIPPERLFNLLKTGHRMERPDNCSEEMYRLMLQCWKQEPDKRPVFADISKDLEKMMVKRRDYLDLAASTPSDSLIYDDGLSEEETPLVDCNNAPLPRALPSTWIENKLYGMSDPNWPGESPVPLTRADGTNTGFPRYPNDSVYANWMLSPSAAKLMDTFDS
Proto-oncogene tyrosine-protein kinase Src (Homo sapiens), sequence (P12931 2-536 limits assumed): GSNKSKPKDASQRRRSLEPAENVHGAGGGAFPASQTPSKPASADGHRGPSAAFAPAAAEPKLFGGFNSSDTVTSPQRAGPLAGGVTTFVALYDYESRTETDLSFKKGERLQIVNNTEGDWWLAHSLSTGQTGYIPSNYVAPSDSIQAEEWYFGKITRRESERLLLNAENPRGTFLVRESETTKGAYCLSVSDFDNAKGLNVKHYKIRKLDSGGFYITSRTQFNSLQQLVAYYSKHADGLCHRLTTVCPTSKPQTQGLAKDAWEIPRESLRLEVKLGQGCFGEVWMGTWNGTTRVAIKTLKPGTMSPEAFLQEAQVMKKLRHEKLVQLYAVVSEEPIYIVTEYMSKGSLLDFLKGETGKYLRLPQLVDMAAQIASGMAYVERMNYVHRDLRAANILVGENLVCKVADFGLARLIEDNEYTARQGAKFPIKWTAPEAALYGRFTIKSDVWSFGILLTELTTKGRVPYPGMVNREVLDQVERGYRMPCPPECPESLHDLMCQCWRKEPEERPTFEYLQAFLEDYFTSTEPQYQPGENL

Take `OCc1nc(-c2ccc3c(Nc4cc(O)c(F)cc4Cl)ccnc3c2)cs1`: inhibition in experiment [1] was half-maximal at 25 nM (IC50). Consider `O=C1Nc2ccc3ncsc3c2/C1=C/Nc1ccc2c(c1)CS(=O)(=O)C2`, for which the Activity in experiment [2] was 428 cpm. With `CS(=O)(=O)c1ccc2nccc(Nc3cc(O)c(F)cc3Cl)c2c1`, the Activity in experiment [2] amounted to 460 cpm. Regarding `Cc1ccc(O)cc1Nc1ccnc2cc(-c3ccccn3)ccc12`, in experiment [1], the IC50 (as a rule, the concentration that inhibits the measured activity by half) was determined as 75 nM. On the same count and under the same terms, in the case of `Oc1cc(Nc2ccnc3cc(-c4ccc(CN5CCOCC5)o4)c(Cl)cc23)c(Cl)cc1F` it was over 1000 nM.

With `Oc1cccc(Nc2ccnc3cc(-c4ccccn4)ccc23)c1`, the IC50 in experiment [1] came to 6 nM.

With `Oc1cccc(Nc2c(Cl)cnc3cc(-c4cncs4)ccc23)c1`, the half-maximal inhibitory concentration (IC50) in experiment [1] came out at 100 nM. With `COc1cc2ncnc(Nc3ccc(Cl)c(O)c3)c2cc1OC`, in experiment [2], the Activity was 298 cpm.

With `CN(C)S(=O)(=O)c1ccc(N/C=C2\C(=O)Nc3ccc4ncccc4c32)cc1`, in experiment [2], the Activity was 1210 cpm. Same read-out and setting: in the case of `O=C1Nc2ccc3ncsc3c2/C1=C/c1c[nH]cn1` it was 950 cpm. `Cc1ccc(O)cc1Nc1ccnc2ccc(C(=O)NC(C)C)cc12` had a half-maximal inhibitory concentration (IC50) in experiment [1] of 95 nM. The compound `Cc1ccc(O)cc1Nc1ccnc2ccc(S(=O)(=O)NCC3CC3)cc12` registered an IC50 in experiment [1] of 90 nM.

The compound `Oc1cc(Nc2ccnc3cc(-c4cc5ccccc5o4)ccc23)ccc1Br` showed an IC50 in experiment [1] of 85 nM. As for `Cc1ccc(O)cc1Nc1ccnc2ccc(S(C)(=O)=O)cc12`, the result in experiment [3], in experiment [4], in experiment [5] and in experiment [6] was Active. Turning to `Cc1ccc(O)cc1Nc1ccnc2cc(-c3csc(CN4CCOCC4)n3)c(S(C)(=O)=O)cc12`, the IC50 in experiment [1] came out at 34 nM. This compound showed an ED50 in the experiment with SK-N-MC of 45 nM. In addition, the result in experiment [3], in experiment [4], in experiment [5] and in experiment [6] was Active. `Oc1cc(Nc2ccnc3cc(-c4cccc(CNCCN5CCOCC5)c4)ccc23)c(F)cc1Cl` gave an IC50 in experiment [1] of 75 nM. In the case of `CS(=O)(=O)Cc1ccc(N/C=C2\C(=O)Nc3ccc4ncsc4c32)cc1`, the Activity in experiment [2] stood at 1310 cpm. On to `Cc1ccc(O)cc1Nc1cc(C(F)(F)F)nc2cc(-c3ccncc3)ccc12`, for which the IC50 in experiment [1] was over 1000 nM. In the case of `NS(=O)(=O)c1ccc(-c2cnc3c(c2)/C(=C/c2cc(Br)c(O)c(Br)c2)C(=O)N3)cc1`, the Activity in experiment [2] was 355 cpm.
